# Assay results published in ChEMBL document CHEMBL3259668, “Synthesis of N-benzenesulfonamide-1H-pyrazoles bearing arylsulfonyl moiety: novel celecoxib analogs as potent anti-inflammatory agents” (Eur J Med Chem, 2014).
# How the values were obtained:
# [1] = system: Rattus norvegicus; test: Antiinflammatory activity in ip dosed Sprague-Dawley rat assessed as inhibition of carrageenan-induced foot paw edema after 1 hr by plethysmometer analysis; format: functional; settings: Sprauge-Dawley
# How it was run: (§1)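 Rats fasted at least 16 h with free access to water. Compounds were given as a suspension in 0.5% methyl cellulose, with a vehicle-only negative control group. Paw volume was measured by water displacement on a plethysmometer before and after treatment. Inhibition (%) = (1 − D/C) × 100, where D and C are the paw-volume changes in treated and control groups.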
# [2] = system: Rattus norvegicus; test: Antiinflammatory activity in ip dosed Sprague-Dawley rat assessed as inhibition of carrageenan-induced foot paw edema after 3 hrs by plethysmometer analysis; format: functional; settings: Sprauge-Dawley; how it was run: as §1
# [3] = system: Mus musculus; test: Analgesic activity in ip dosed albino Swiss mouse after 2 hrs by hot plate test; format: functional
# How it was run: (§2)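 Mice given a single intraperitoneal dose of test compound (5-200 mg/kg). Reaction time on the hot plate was measured before treatment as the control and again at 15, 30, 60 and 120 min after injection, with a 60 s cut-off. Each animal served as its own control.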
# [4] = system: Mus musculus; test: Analgesic activity in ip dosed albino Swiss mouse after 0.5 hrs by hot plate test; format: functional; how it was run: as §2
# [5] = system: Rattus norvegicus; test: Antiinflammatory activity in ip dosed Sprague-Dawley rat assessed as inhibition of carrageenan-induced foot paw edema after 2 hrs by plethysmometer analysis; format: functional; settings: Sprauge-Dawley; how it was run: as §1
# [6] = system: Mus musculus; test: Analgesic activity in ip dosed albino Swiss mouse after 1 hr by hot plate test; format: functional; how it was run: as §2
# [7] = Toxicity in ip dosed mouse assessed as behavioral changes and death during observation up to 72 hrs; format: organism-based; settings: in vivo
# How it was run: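 Male mice in groups, given test compounds intraperitoneally at various doses. Watched continuously for up to 6 h, then kept under observation for 72 h, recording all behavioural changes and deaths. Percentage of deaths at each dose was converted to probits to calculate LD50 (mM/kg).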
# [8] = organism: Ovis aries; test: Selectivity index, ratio of ovine COX2 to ovine COX1
# [9] = system: Rattus norvegicus; test: Gastrointestinal toxicity in albino rat assessed as ulcer index at 100 umol/kg, po qd for 3 days measured 6 hrs after last dose; settings: in vivo, 100 µmol/kg
# [10] = molecular target: T1, Prostaglandin G/H synthase 1 (Ovis aries) (UniProt P05979); test: Inhibition of ovine COX1 at 5 uM
# T1 sequence (whole entry): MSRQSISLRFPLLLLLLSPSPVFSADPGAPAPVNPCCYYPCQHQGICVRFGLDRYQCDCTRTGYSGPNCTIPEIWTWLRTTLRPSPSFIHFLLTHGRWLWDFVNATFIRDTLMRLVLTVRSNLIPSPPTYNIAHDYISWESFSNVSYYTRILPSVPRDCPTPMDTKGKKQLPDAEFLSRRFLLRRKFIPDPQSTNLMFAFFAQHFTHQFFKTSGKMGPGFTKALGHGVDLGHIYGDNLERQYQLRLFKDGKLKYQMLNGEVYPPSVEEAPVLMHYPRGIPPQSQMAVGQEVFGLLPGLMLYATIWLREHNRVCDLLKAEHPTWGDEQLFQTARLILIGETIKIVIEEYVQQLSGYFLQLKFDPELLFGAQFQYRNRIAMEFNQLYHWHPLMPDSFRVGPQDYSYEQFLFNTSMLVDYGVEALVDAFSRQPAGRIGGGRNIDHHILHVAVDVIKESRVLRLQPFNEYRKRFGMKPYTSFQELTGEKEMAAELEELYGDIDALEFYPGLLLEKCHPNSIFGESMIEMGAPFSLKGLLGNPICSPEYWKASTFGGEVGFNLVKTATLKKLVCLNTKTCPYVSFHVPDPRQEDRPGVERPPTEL
Compound,ED50 [1] [µM/kg],ED50 [2] [µM/kg],ED50 [3] [µM/kg],ED50 [4] [µM/kg],ED50 [5] [µM/kg],ED50 [6] [µM/kg],LD50 at 72 h [7] [µmol/kg],Selectivity Index [8],UI [9],inhibition [10] [%]
O=S(=O)(C/C(=N/Nc1ccccc1)c1ccccc1)c1ccccc1,270,256,345,285,248,319,14600,–,–,–
Cc1ccc(C(=O)CS(=O)(=O)c2ccccc2)cc1,145,133,434,168,137,408,14300,–,–,–
CC(=O)c1nn(-c2ccc(S(N)(=O)=O)cc2)c(-c2ccc(Br)cc2)c1S(=O)(=O)c1ccccc1,87,68,80,57,64,81,7100,0.79,2.86,34
Cc1ccc(/C(CS(=O)(=O)c2ccccc2)=N\O)cc1,271,237,200,212,238,203,9000,–,–,–
CC(=O)c1nn(-c2ccc(S(N)(=O)=O)cc2)c(-c2ccc(Br)cc2)c1S(=O)(=O)c1ccc(C)cc1,75,51,204,69,54,195,7100,13,0.98,3
Cc1ccc(-c2cc(C(F)(F)F)nn2-c2ccc(S(N)(=O)=O)cc2)cc1 [CELECOXIB],89,86,70,156,89,72,9800,–,0.92,–
Cc1ccc(S(=O)(=O)CC(=O)c2ccc(Br)cc2)cc1,213,200,66,73,213,69,12700,–,–,–
O=C(CS(=O)(=O)c1ccccc1)c1ccc(Br)cc1,550,327,318,218,350,318,12400,–,–,–
CC(=O)c1nn(-c2ccc(S(N)(=O)=O)cc2)c(-c2ccccc2)c1S(=O)(=O)c1ccccc1,363,372,261,311,376,261,10100,–,–,–
CC(=O)c1nn(-c2ccc(S(N)(=O)=O)cc2)c(-c2ccc(C)cc2)c1S(=O)(=O)c1ccccc1,112,95,147,50,102,147,10100,1.83,2.25,18
Cc1ccc(/C(CS(=O)(=O)c2ccccc2)=N\Nc2ccccc2)cc1,280,169,288,220,181,260,11500,–,–,–
O=S(=O)(C/C(=N/O)c1ccccc1)c1ccccc1,285,256,244,320,245,265,17400,–,–,–
O=C(CS(=O)(=O)c1ccccc1)c1ccccc1,238,242,145,250,232,158,19700,–,–,–
